≈ marks a conversion by molar mass, not a printed value.
Columns and labels:
Assay type in all cases: functional
Pseudomonas aeruginosa [1] = experiment: Antibacterial activity against Pseudomonas aeruginosa 14-14 after 18 to 24 hrs by two-fold serial dilution method
Outline: (§1)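 Twofold serial dilution in agar media against Gram-positive and Gram-negative strains. Plates incubated at 35 °C for 18–24 h. MIC read as the lowest compound concentration giving complete inhibition of bacterial growth.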

Escherichia coli [2] = experiment: Antibacterial activity against extended-spectrum beta-lactamase producing Escherichia coli 14-2 after 18 to 24 hrs by two-fold serial dilution method; outline: as §1
Klebsiella pneumoniae [3] = experiment: Antibacterial activity against Klebsiella pneumoniae 14-4 after 18 to 24 hrs by two-fold serial dilution method; outline: as §1
Staphylococcus aureus [4] = experiment: Antibacterial activity against Staphylococcus aureus CMCC 26003 after 18 to 24 hrs by two-fold serial dilution method; outline: as §1
Staphylococcus aureus [5] = experiment: Antibacterial activity against methicillin-resistant Staphylococcus aureus 14-4 after 18 to 24 hrs by two-fold serial dilution method
Outline: (§2)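 Agar media, standard twofold serial dilution. MIC is the lowest concentration giving complete inhibition of bacterial growth after incubation at 35 °C for 18–24 h. Ciprofloxacin and levofloxacin were run as comparators.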

Klebsiella pneumoniae [6] = experiment: Antibacterial activity against Klebsiella pneumoniae 14-2 after 18 to 24 hrs by two-fold serial dilution method; outline: as §1
Pseudomonas aeruginosa [7] = experiment: Antibacterial activity against Pseudomonas aeruginosa 14-16 after 18 to 24 hrs by two-fold serial dilution method; outline: as §1
Staphylococcus aureus [8] = experiment: Antibacterial activity against methicillin-sensitive Staphylococcus aureus 14-1 after 18 to 24 hrs by two-fold serial dilution method; outline: as §1
Pseudomonas aeruginosa [9] = experiment: Antibacterial activity against Pseudomonas aeruginosa 14-15 after 18 to 24 hrs by two-fold serial dilution method; outline: as §1
Escherichia coli [10] = experiment: Antibacterial activity against Escherichia coli 14-2 after 18 to 24 hrs by two-fold serial dilution method; outline: as §1
Staphylococcus aureus [11] = experiment: Antibacterial activity against methicillin-sensitive Staphylococcus aureus 14-4 after 18 to 24 hrs by two-fold serial dilution method; outline: as §1
Enterococcus faecium [12] = experiment: Antibacterial activity against Enterococcus faecium 14-6 after 18 to 24 hrs by two-fold serial dilution method; outline: as §1
Streptococcus pneumoniae = experiment: Antibacterial activity against methicillin-resistant Streptococcus pneumoniae ATCC 19615 after 18 to 24 hrs by two-fold serial dilution method; outline: as §2
Klebsiella pneumoniae [13] = experiment: Antibacterial activity against Klebsiella pneumoniae 14-3 after 18 to 24 hrs by two-fold serial dilution method; outline: as §1
Escherichia coli [14] = experiment: Antibacterial activity against Escherichia coli 14-1 after 18 to 24 hrs by two-fold serial dilution method; outline: as §1
Escherichia coli [15] = experiment: Antibacterial activity against Escherichia coli ATCC 25922 after 18 to 24 hrs by two-fold serial dilution method; outline: as §1
Enterococcus faecium [16] = experiment: Antibacterial activity against Enterococcus faecium 14-5 after 18 to 24 hrs by two-fold serial dilution method; outline: as §1
Enterococcus faecalis [17] = experiment: Antibacterial activity against Enterococcus faecalis 14-2 after 18 to 24 hrs by two-fold serial dilution method; outline: as §1
Escherichia coli [18] = experiment: Antibacterial activity against extended-spectrum beta-lactamase producing Escherichia coli 14-1 after 18 to 24 hrs by two-fold serial dilution method; outline: as §1
[19] = test system: Staphylococcus epidermidis; experiment: Antibacterial activity against methicillin-resistant Staphylococcus epidermidis 14-39 after 18 to 24 hrs by two-fold serial dilution method; outline: as §2
[20] = test system: Staphylococcus epidermidis; experiment: Antibacterial activity against methicillin-resistant Staphylococcus epidermidis 14-21 after 18 to 24 hrs by two-fold serial dilution method; outline: as §2
Klebsiella pneumoniae [21] = experiment: Antibacterial activity against extended-spectrum beta-lactamase producing Klebsiella pneumoniae 14-18 after 18 to 24 hrs by two-fold serial dilution method; outline: as §1
Klebsiella pneumoniae [22] = experiment: Antibacterial activity against extended-spectrum beta-lactamase producing Klebsiella pneumoniae 14-17 after 18 to 24 hrs by two-fold serial dilution method; outline: as §1
Staphylococcus aureus [23] = experiment: Antibacterial activity against methicillin-resistant Staphylococcus aureus 14-5 after 18 to 24 hrs by two-fold serial dilution method; outline: as §2
Klebsiella pneumoniae [24] = experiment: Antibacterial activity against extended-spectrum beta-lactamase producing Klebsiella pneumoniae 14-19 after 18 to 24 hrs by two-fold serial dilution method; outline: as §1
Enterococcus faecalis [25] = experiment: Antibacterial activity against Enterococcus faecalis 14-1 after 18 to 24 hrs by two-fold serial dilution method; outline: as §1
[26] = test system: Staphylococcus epidermidis; experiment: Antibacterial activity against methicillin-resistant Staphylococcus epidermidis 14-22 after 18 to 24 hrs by two-fold serial dilution method; outline: as §2
Enterococcus faecium [27] = experiment: Antibacterial activity against Enterococcus faecium 14-2 after 18 to 24 hrs by two-fold serial dilution method; outline: as §1
Klebsiella pneumoniae [28] = experiment: Antibacterial activity against Klebsiella pneumoniae 14-1 after 18 to 24 hrs by two-fold serial dilution method; outline: as §1
Pseudomonas aeruginosa [29] = experiment: Antibacterial activity against Pseudomonas aeruginosa 14-9 after 18 to 24 hrs by two-fold serial dilution method; outline: as §1
[30] = test system: Staphylococcus epidermidis; experiment: Antibacterial activity against methicillin-resistant Staphylococcus epidermidis 14-37 after 18 to 24 hrs by two-fold serial dilution method; outline: as §2
Staphylococcus aureus [31] = experiment: Antibacterial activity against methicillin-sensitive Staphylococcus aureus 14-3 after 18 to 24 hrs by two-fold serial dilution method; outline: as §1
[32] = test system: Staphylococcus epidermidis; experiment: Antibacterial activity against methicillin-sensitive Staphylococcus epidermidis 14-2 after 18 to 24 hrs by two-fold serial dilution method; outline: as §1
Pseudomonas aeruginosa [33] = experiment: Antibacterial activity against Pseudomonas aeruginosa ATCC 27853 after 18 to 24 hrs by two-fold serial dilution method; outline: as §1
[34] = test system: Mycobacterium tuberculosis; experiment: Antimycobacterial activity against Mycobacterium tuberculosis H37Rv ATCC 27294 incubated for 7 days by microplate Alamar Blue assay; details: H37Rv ATCC 27294, 168 h
Outline: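 Fluorescence read-out. MIC is the lowest concentration that reduces fluorescence by at least 90% relative to the mean of replicate bacterium-only controls. Isoniazid and rifampicin were included as reference drugs.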

SMILES | MIC (Pseudomonas aeruginosa [1]) | MIC (Escherichia coli [2]) | MIC (Klebsiella pneumoniae [3]) | MIC (Staphylococcus aureus [4]) | MIC (Staphylococcus aureus [5]) | MIC (Klebsiella pneumoniae [6]) | MIC (Pseudomonas aeruginosa [7]) | MIC (Staphylococcus aureus [8]) | MIC (Pseudomonas aeruginosa [9]) | MIC (Escherichia coli [10]) | MIC (Staphylococcus aureus [11]) | MIC (Enterococcus faecium [12]) | MIC (Streptococcus pneumoniae) | MIC (Klebsiella pneumoniae [13]) | MIC (Escherichia coli [14]) | MIC (Escherichia coli [15]) | MIC (Enterococcus faecium [16]) | MIC (Enterococcus faecalis [17]) | MIC (Escherichia coli [18]) | MIC [19] | other results
CCO/N=C1/CN(c2c(F)cc3c(=O)c(C(=O)O)cn([C@@H]4C[C@@H]4F)c3c2OC)CC1CNC1CC1 (some centres undefined) | 32 µg/mL (≈ 65.2 µM) | > 32 µg/mL | > 32 µg/mL | 0.06 µg/mL (≈ 0.122 µM) | 8 µg/mL (≈ 16.3 µM) | > 32 µg/mL | 32 µg/mL (≈ 65.2 µM) | 8 µg/mL (≈ 16.3 µM) | 32 µg/mL (≈ 65.2 µM) | > 32 µg/mL | 0.06 µg/mL (≈ 0.122 µM) | 16 µg/mL (≈ 32.6 µM) | 0.25 µg/mL (≈ 0.51 µM) | > 32 µg/mL | > 32 µg/mL | 2 µg/mL (≈ 4.08 µM) | 4 µg/mL (≈ 8.15 µM) | 2 µg/mL (≈ 4.08 µM) | 4 µg/mL (≈ 8.15 µM) | 4 µg/mL (≈ 8.15 µM) | MIC [20]: 8 µg/mL (≈ 16.3 µM); MIC (Klebsiella pneumoniae [21]): 32 µg/mL (≈ 65.2 µM); MIC (Klebsiella pneumoniae [22]): 32 µg/mL (≈ 65.2 µM); MIC (Staphylococcus aureus [23]): 16 µg/mL (≈ 32.6 µM); MIC (Klebsiella pneumoniae [24]): > 32 µg/mL; MIC (Enterococcus faecalis [25]): 32 µg/mL (≈ 65.2 µM); MIC [26]: 8 µg/mL (≈ 16.3 µM); MIC (Enterococcus faecium [27]): 8 µg/mL (≈ 16.3 µM); MIC (Klebsiella pneumoniae [28]): > 32 µg/mL; MIC (Pseudomonas aeruginosa [29]): 32 µg/mL (≈ 65.2 µM); MIC [30]: 8 µg/mL (≈ 16.3 µM); MIC (Staphylococcus aureus [31]): 0.03 µg/mL (≈ 0.0612 µM); MIC [32]: 16 µg/mL (≈ 32.6 µM); MIC (Pseudomonas aeruginosa [33]): 16 µg/mL (≈ 32.6 µM)
CCO/N=C1/CN(c2nc3c(cc2F)c(=O)c(C(=O)O)cn3C2CC2)CC1(C)CNC1CC1 (centres undefined) | 128 µg/mL (≈ 280 µM) | > 128 µg/mL | > 128 µg/mL | < 0.008 µg/mL | 4 µg/mL (≈ 8.74 µM) | 64 µg/mL (≈ 140 µM) | 32 µg/mL (≈ 69.9 µM) | 0.25 µg/mL (≈ 0.546 µM) | 64 µg/mL (≈ 140 µM) | > 128 µg/mL | 0.25 µg/mL (≈ 0.546 µM) | 4 µg/mL (≈ 8.74 µM) | 0.25 µg/mL (≈ 0.546 µM) | 128 µg/mL (≈ 280 µM) | > 128 µg/mL | 1 µg/mL (≈ 2.19 µM) | 8 µg/mL (≈ 17.5 µM) | 0.125 µg/mL (≈ 0.273 µM) | 32 µg/mL (≈ 69.9 µM) | 4 µg/mL (≈ 8.74 µM) | MIC90 [34]: < 0.25 µg/mL; MIC [20]: 4 µg/mL (≈ 8.74 µM); MIC (Klebsiella pneumoniae [21]): 64 µg/mL (≈ 140 µM); MIC (Klebsiella pneumoniae [22]): 64 µg/mL (≈ 140 µM); MIC (Staphylococcus aureus [23]): 4 µg/mL (≈ 8.74 µM); MIC (Klebsiella pneumoniae [24]): 64 µg/mL (≈ 140 µM); MIC (Enterococcus faecalis [25]): 16 µg/mL (≈ 35 µM); MIC [26]: 4 µg/mL (≈ 8.74 µM); MIC (Enterococcus faecium [27]): 4 µg/mL (≈ 8.74 µM); MIC (Klebsiella pneumoniae [28]): 64 µg/mL (≈ 140 µM); MIC (Pseudomonas aeruginosa [29]): 32 µg/mL (≈ 69.9 µM); MIC [30]: 2 µg/mL (≈ 4.37 µM); MIC (Staphylococcus aureus [31]): 0.5 µg/mL (≈ 1.09 µM); MIC [32]: 8 µg/mL (≈ 17.5 µM); MIC (Pseudomonas aeruginosa [33]): 32 µg/mL (≈ 69.9 µM)

From ChEMBL document CHEMBL3734675, “Synthesis, antimycobacterial and antibacterial activity of fluoroquinolone derivatives containing an 3-alkoxyimino-4-(cyclopropylanimo)methylpyrrolidine moiety” (2015)
